Calls of active or inactive are those of the source. No cut-off for these calls is given here.

Data set [1] has as its system HL-60. The data set can be described thus: Induction of apoptosis in human HL60 cells assessed as decrease in Bcl-2 level by Western blotting analysis. The class given is functional, cell-based. A digest of the protocol: (§1)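 HL-60 cells incubated with the diterpene; whole-cell lysates probed by Western blot for Bcl-2 family proteins, with β-actin as loading control.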

For data set [2], the system named is HL-60. The data set can be described thus: Induction of apoptosis in human HL60 cells after 24 hrs by flow cytometry in presence of p38 MAPK inhibitor SB203580 (reference value: 15.1 +/- 3.8%). The class given is functional.
Data set [3] deals with HL-60. The data set can be described thus: Induction of ROS-mediated cell death in human HL60 cells at 3 uM after 15 mins to 4 hrs by flow cytometry in presence of NAC. The class given is functional, cell-based.
In data set [4] the test system is HL-60. The data set can be described thus: Induction of apoptosis in human HL60 cells assessed as procaspase-8 cleavage at 3 uM after 24 hrs by immunoblotting analysis. The class given is functional, cell-based. Summed up:
(§2)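 HL-60 cells treated 24 h with 3 μM; immunoblots of lysates probed with antibodies that recognize both pro-caspases and cleaved caspases, and for PARP.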

The test system of data set [5] is HL-60. The data set can be described thus: Induction of apoptosis in human HL60 cells assessed as accumulation at sub-G1 phase at 3 uM after 24 hrs by AnnexinV-FITC/propidium iodide staining-based flow cytometry (reference value: 4%).
In a further data set the test system is PBMC. The data set can be described thus: Cytotoxicity against human PBMC cells up to 3 uM after 24 hrs by MTT assay. The class given is cell-based. Summed up:
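PBMC from heparinized blood of healthy volunteers, isolated on Ficoll-Paque, cultured in parallel with HL-60 cells for 24 h at the stated concentrations; viability measured by MTT; Student's t-test versus untreated control.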

For data set [6], the system named is HL-60. The data set can be described thus: Cytotoxicity against human HL60 cells overexpressing Bcl-XL protein after 72 hrs by MTT assay. To be noted: HL-60, 72 h. The format is functional, cell-based.
Data set [7] deals with HL-60. The data set can be described thus: Induction of apoptosis in human HL60 cells assessed as procaspase-9 cleavage at 3 uM after 24 hrs by immunoblotting analysis. The format is functional, cell-based. A digest of the protocol: as §2
Data set [8] concerns HL-60. The data set can be described thus: Induction of apoptosis in human HL60 cells assessed as decrease in Bax level by Western blotting analysis. The class given is functional, cell-based. A digest of the protocol: as §1
In data set [9] the test system is HL-60. The data set can be described thus: Induction of apoptosis in human HL60 cells using DEVD-pNA as substrate assessed as caspase-3/7 activation at 3 uM after 24 hrs relative to control. The format is functional. A digest of the protocol:
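HL-60 cells treated with 3 μM diterpene for 24 h. Lysates were assayed for cleavage of chromogenic tetrapeptide substrates DEVD-pNA (caspase-3/7), IETD-pNA (caspase-8) and LEHD-pNA (caspase-9). Activity is expressed as n-fold over untreated control. Mean ± SE of three independent experiments, each in triplicate.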

Data set [10] relates to HL-60. The data set can be described thus: Cell cycle arrest in human HL60 cells assessed as accumulation at G2-M phase at 3 uM after 24 hrs by […]propidium iodide staining-based flow cytometry (reference value: 4%). The format is functional.
For data set [11], the system named is HL-60. The data set can be described thus: Cell cycle arrest in human HL60 cells assessed as accumulation at G1 phase at 3 uM after 24 hrs by […]propidium iodide staining-based flow cytometry (reference value: 43%). The format is functional.
For data set [12], the system named is HL-60. The data set can be described thus: Induction of apoptosis in human HL60 cells after 24 hrs by flow cytometry in presence of JNK/SAPK inhibitor SP600125. The class given is functional, cell-based.
The test system of data set [13] is HL-60. The data set can be described thus: Induction of apoptosis in human HL60 cells after 24 hrs by flow cytometry in presence of MEK1 inhibitor PD98059. The class given is functional, cell-based.
The test system of data set [14] is HL-60. The data set can be described thus: Induction of apoptosis in human HL60 cells assessed as fragmented and/or condensed nuclei at 3 uM after 24 hrs by transmission electron microscopy. The class given is functional, cell-based. Summed up: (§3)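 HL-60 cells incubated 24 h with 3 μM compound and examined by transmission electron microscopy for ultrastructural changes.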

Data set [15] deals with HL-60. The data set can be described thus: Induction of apoptosis in human HL60 cells assessed as abundant vacuoles at 3 uM after 24 hrs by transmission electron microscopy. The class given is functional, cell-based. Summed up: as §3
Data set [16] relates to HL-60. The data set can be described thus: Induction of apoptosis in human HL60 cells assessed as dense perinuclear condensation at 3 uM after 24 hrs by transmission electron microscopy. The format is functional, cell-based. A digest of the protocol:
as §3

The subject of data set [17] is HL-60. The data set can be described thus: Induction of apoptosis in human HL60 cells assessed as procaspase-7 cleavage at 3 uM after 24 hrs by immunoblotting analysis. The format is functional, cell-based. A digest of the protocol:
as §2

The subject of data set [18] is HL-60. The data set can be described thus: Induction of apoptosis in human HL60 cells after 24 hrs by flow cytometry in presence of MEK2 inhibitor U0126. The format is functional, cell-based.
In data set [19] the test system is HL-60. The data set can be described thus: Induction of intracellular ROS generation in human HL60 cells at 3 uM after 15 mins to 4 hrs by flow cytometry. The format is functional, cell-based. Summed up:
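HL-60 cells given 3 μM diterpene for the indicated times, then loaded with H2-DCF-DA. Fluorescence of oxidized H2DCF was measured by flow cytometry. Three independent experiments.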

Take `CC(=O)O[C@H]1C2=C(C(=O)C(OC(=O)c3ccc(Cl)cc3)=C(C(C)C)C2=O)[C@@]2(C)CCCC(C)(C)[C@@H]2[C@@H]1O`: the result in the data set with HL-60 [1], in the data set on HL-60 [2], in the data set with HL-60 [4], in the data set on HL-60 [7] and with HL-60 [8] was Active. Also, the result with HL-60 [3] was inactive. For the same compound, the Activity in the data set with HL-60 [5] was 9%; with PBMC, “Non-toxic”. In addition, the IC50 in the data set on HL-60 [6] was determined as 2200 nM. In the data set with HL-60 [9], the “fold change (FC)” value is 2.
Turning to `CC(=O)O[C@H]1C2=C(C(=O)C(OC(=O)c3ccccc3)=C(C(C)C)C2=O)[C@@]2(C)CCCC(C)(C)[C@@H]2[C@@H]1OC(=O)c1ccccc1`, the result in the data set on HL-60 [2], with HL-60 [4], with HL-60 [12], in the data set with HL-60 [13], with HL-60 [14] and in the data set with HL-60 [15] was Active. The outcome in the data set on HL-60 [16], with HL-60 [17], with HL-60 [18] and in the data set with HL-60 [7] was Active. Further, the Activity is reported as 16% in the data set on HL-60 [10], 30% with HL-60 [11] and “Non-toxic” with PBMC. In the data set with HL-60 [3], the outcome was inactive. For the same compound, it took 1100 nM to reach half-maximal inhibition in the data set on HL-60 [6] (IC50). Also, the “fold change (FC)” value with HL-60 [9] was found to be 2.
As to `COc1ccc(C(=O)OC2=C(C(C)C)C(=O)C3=C(C2=O)[C@@]2(C)CCCC(C)(C)[C@@H]2[C@H](O)[C@H]3OC(C)=O)cc1`, the result with HL-60 [4], in the data set with HL-60 [12], in the data set with HL-60 [13], with HL-60 [18] and with HL-60 [7] was Active. The Activity in the data set with HL-60 [5] is reported as 8%; in the data set with PBMC it was “Non-toxic”. For the same compound, the outcome with HL-60 [19] was inactive. Also, in the data set on HL-60 [6], the IC50 was determined as 2900 nM. Further, the “fold change (FC)” value with HL-60 [9] is 2.

These data come from ChEMBL document CHEMBL2424587, “Antiproliferative activity of abietane diterpenoids against human tumor cells” (J Nat Prod, 2013).
